Results on eleven molecules are retold here after paper PMC4879609 (Molecular microbiology, 2016).

Values joined by “and” are separate entries in the source; they are usually repeats but may differ in a detail not shown here. Equal values may be shown once. Read-outs that look alike come from different tables or passages of the source.

Data set [1] deals with T1, LmGMPR (Leishmania major, UniProt Q4QEB3).
T1 sequence (Q4QEB3 1-492): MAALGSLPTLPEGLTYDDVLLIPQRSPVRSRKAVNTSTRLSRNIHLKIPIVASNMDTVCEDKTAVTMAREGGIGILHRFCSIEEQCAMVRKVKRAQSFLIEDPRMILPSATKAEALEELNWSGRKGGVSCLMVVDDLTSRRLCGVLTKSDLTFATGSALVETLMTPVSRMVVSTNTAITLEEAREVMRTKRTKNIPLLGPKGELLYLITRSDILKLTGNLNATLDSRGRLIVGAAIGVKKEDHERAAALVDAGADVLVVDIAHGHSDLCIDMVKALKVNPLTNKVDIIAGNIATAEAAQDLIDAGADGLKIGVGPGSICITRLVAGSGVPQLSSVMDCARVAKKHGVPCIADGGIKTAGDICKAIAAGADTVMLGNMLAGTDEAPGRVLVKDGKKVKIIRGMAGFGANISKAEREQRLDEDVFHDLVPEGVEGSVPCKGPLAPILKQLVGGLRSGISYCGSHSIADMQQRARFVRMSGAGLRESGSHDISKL
The data set is described as follows: Steady-state kinetic analysis of LmGMPR. The data set is classed as biochemical, L. major. As to conditions: for Increase in NADPH Km value: saturating concentrations of GMP.

Data set [2] has as its target T1, LmGMPR. The data set is described as follows: Fluorescence titration of nucleotide binding to full length LmGMPR. Details: species or system L. major.
In data set [3] the target is LmGMPR CBS domain (His6-gmpr92-222) (Leishmania major, UniProt Q4QEB3). The data set is described as follows: Intrinsic fluorescence binding to LmGMPR CBS domain. Details: species or system L. major.
Data set [4] addresses T2, LdIMPDH (Leishmania donovani, UniProt P21620). The data set is described as follows: biochemical. The data set is classed as binding.
The target of data set [5] is LdIMPDH CBS domain (His6-impdh112-223) (Leishmania donovani, UniProt P21620). The data set is described as follows: Intrinsic fluorescence binding to LdIMPDH CBS domain. Further details: species or system L. donovani.
In data set [6] the target is T1, LmGMPR. The data set is described as follows: Rate zonal centrifugation, quaternary structure of LmGMPR. Further details: species or system L. major. The note with it: saturating (1.0 mM) nucleotide, 5–40% glycerol gradient. In a few lines: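 Recombinant LmGMPR expressed in GMPR-deficient E. coli and purified by ammonium sulfate fractionation and Cibacron blue chromatography. Spun at 34,000 rpm for 16 h at 4 °C; 50 μg bovine hemoglobin as internal standard.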

Data set [7] has as its target T2, LdIMPDH. The data set is described as follows: Rate zonal centrifugation, quaternary structure of LdIMPDH. Further details: species or system L. donovani. The note with it: saturating nucleotide, glycerol gradient.
The target of data set [8] is T2, LdIMPDH. As to conditions: read-out: inhibition constant (Ki); ref Dobie et al., 2007; cited from earlier work.
The test system of the next data set is Leishmania. The data set is described as follows: Leishmania growth in media with defined purine source in presence of MPA. The data set is classed as cell-based. As to conditions: media supplemented with either guanine or xanthine (Fig. S2).
The target of data set [9] is eukaryotic IMPDH enzymes, including human and Leishmania. As to conditions: literature values; cited from earlier work.
Data set [10] deals with Leishmania major guanosine 5'-monophosphate reductase (Leishmania major). The data set is described as follows: rate zonal centrifugation on a glycerol gradient.
Data set [11] deals with the molecule itself. The data set is described as follows: rate zonal centrifugation on a glycerol gradient.
Data set [12] concerns the molecule itself. The data set is described as follows: rate zonal centrifugation on a glycerol gradient. The source holds these as a separate data set.
Setting [13] is: read-out: Kd1, 26 μM LmGMPR, no NADPH, fluorescence at 335 nm.
Where [14] appears, read: 20 μM LdIMPDH, single phase binding isotherm.

`NC(=O)C1=CN([C@@H]2O[C@H](COP(=O)(O)OP(=O)(O)OC[C@H]3O[C@@H](n4cnc5c(N)ncnc54)[C@H](O)[C@@H]3O)[C@@H](O)[C@H]2O)C=CC1` [NADH]: the “Use as hydride donor for reductive deamination of GMP” value at LmGMPR [1] (NADH up to 5.0 mM) is recorded as “failed to induce the reductive deamination of GMP”.
Consider `Nc1ncnc2c1ncn2[C@@H]1O[C@H](COP(=O)(O)OP(=O)(O)OP(=O)(O)O)[C@@H](O)[C@H]1O` [ATP], for which the “Decrease in Vmax value” at LmGMPR [1] (1.0 mM ATP) is reported as ~ 4 fold. In addition, the “Increase in GMP Ks (Km) value” on LmGMPR [1] (1.0 mM ATP) was 10 fold and ~ 10 fold. Besides, on LmGMPR [1], the “Increase in NADPH Km value” is listed as ~ 2 fold. In addition, the Kd at LmGMPR [2] (setting [13]) worked out at 87 ± 24 µM; on LdIMPDH [4] (setting [14]), 130 ± 11 µM; in [5] (intrinsic fluorescence changes), 148 ± 19 µM. Also, the Binding saturation result in data set [3] (up to 3.0 mM) is reported as “saturation binding was not attained”. Also, at LmGMPR [6], the “Quaternary structure of LmGMPR” value was “monomeric and dimeric forms”. In addition, the “Quaternary structure of LdIMPDH” value at LdIMPDH [7] is given as “tetrameric structure”.
Consider `Nc1ncnc2c1ncn2[C@@H]1O[C@H](COP(=O)(O)O)[C@@H](O)[C@H]1O` [AMP], for which the “Quaternary structure of LdIMPDH” value at LdIMPDH [7] was “tetrameric structure”.
Consider `NC(=O)C1=CN([C@@H]2O[C@H](COP(=O)(O)OP(=O)(O)OC[C@H]3O[C@@H](n4cnc5c(N)ncnc54)[C@H](OP(=O)(O)O)[C@@H]3O)[C@@H](O)[C@H]2O)C=CC1` [NADPH], for which the Kd on LmGMPR [2] (absence of GMP, shift of NADPH emission λmax, excitation 340 nm, equation 3) amounted to 27 ± 4 µM.
Consider `O=c1[nH]cnc2nc[nH]c12` [hypoxanthine], for which, at LdIMPDH [4] (concentration of 2.0 mM), the “Binding to LdIMPDH” value is on record as “no significant binding”. In addition, the “Binding to LdIMPDH CBS domain” value in data set [5] was “no saturable binding”.
Take `Nc1nc2c(ncn2[C@@H]2O[C@H](COP(=O)(O)O)[C@@H](O)[C@H]2O)c(=O)[nH]1` [GMP, guanosine 5′-monophosphate]: the values for the Kd (on LmGMPR [2]; in [3]; at LdIMPDH [4]) were 20 ± 2 µM, 333 ± 27 µM and 66 ± 7 µM, respectively. For the same molecule, on LmGMPR [6], the “Quaternary structure of LmGMPR” value is recorded as “stabilized the formation of the LmGMPR tetramer”. In addition, the “Quaternary structure of LdIMPDH” value on LdIMPDH [7] was “tetrameric structure”. Also, the inhibitory constant (Ki) – broadly, a measure of affinity in units of concentration, obtained from inhibition or displacement – at LdIMPDH [8] is around 200 µM.
Consider `[Mg+2]` [Mg^2+], for which the “Effect on LmGMPR enzymatic activity” value on LmGMPR [1] (added to the reaction buffer) was “no significant affect on enzymatic activity”.
In the case of `COc1c(C)c2c(c(O)c1C/C=C(\C)CCC(=O)O)C(=O)OC2` [MPA, mycophenolic acid], the Ki at LmGMPR [1] was around 20 µM; in data set [9], 0.004 to 0.02 µM. Also, on LmGMPR [1], the “Mode of inhibition of LmGMPR” value was “competitive inhibitor of NADPH”. The “Effect on parasite growth” value in the data set on Leishmania is reported as “refractory to MPA”.
Regarding `Nc1nc2c(ncn2[C@@H]2O[C@H](COP(=O)(O)OP(=O)(O)OP(=O)(O)O)[C@@H](O)[C@H]2O)c(=O)[nH]1` [GTP], the “Decrease in GMP Ks value” at LmGMPR [1] (10 μM GTP) is on record as ~ 3 fold. The “Increase in Vmax value” on LmGMPR [1] (10 μM GTP) is recorded as ~ 8 fold. Moreover, the “Increase in NADPH Km value” on LmGMPR [1] was ~ 2 fold. Besides, at LmGMPR [1] (steady state kinetic analysis), the “Utilization as substrate by LmGMPR” value is listed as “not utilized as a substrate”. For the same molecule, the Kd on LmGMPR [2] (setting [13]) came out at 16 ± 1 µM; in data set [3] (single phase binding isotherm, 35 μM His6-gmpr92-222), 188 ± 19 µM; at LdIMPDH [4] (setting [14]), 67 ± 5 µM. Moreover, the “Quaternary structure of LmGMPR” value on LmGMPR [6] is given as “stabilized the formation of the LmGMPR tetramer”.
Regarding “Leishmania major guanosine 5'-monophosphate reductase (enzyme)”, the stoichiometry N (commonly a count of units in the complex or per binding partner) in data set [10] stood at 2.

B1: Leishmania donovani inosine 5'-monophosphate dehydrogenase (enzyme, UniProt P21620 1-514, looked up)
chain: MATNNANYRIKTIKDGCTAEELFRGDGLTYNDFIILPGFIDFGAADVNISGQFTKRIRLHIPIVSSPMDTITENEMAKTMALMGGVGVLHNNCTVERQVEMVKSVKAYRNGFISKPKSVPPNTPISNIIRIKEEKGISGILVTENGDPHGKLLGIVCTKDIDYVKNKDTPVSAVMTRREKMTVERAPIQLEEAMDVLNRSRYGYLPIVNENDEVVNLCSRRDAVRARDYPHSTLDKSGRLICAAATSTRPEDKRRVAALADVGVDVLVLDSSQGNTIYQIAFIKWVKSTYPHLEVVAGNVVTQDQAKNLIDAGADGIRIGMGSGSICITQEVLACGRPQGTAVYKVAQYCASRGVPCTADGGLRQVGDICKALAIGANCAMLGGMLSGTTETPGEYFFKGGVRLKVYRGMGSLEAMSQGKESGKRYLSENEAVQVAQGVSGNVVDKGSAAKLIAYVSKGLQQSAQDIGEISFDAIREKMYAGQVLFSRRSPTAQGEGGVHSLHSYEKKLFAAKM
As to B1, the “stoichiometry N” value was found to be 4 in data set [11] and 2 in data set [12].
